Experimental data: ChEMBL document CHEMBL1154093, “New azoles with potent antifungal activity: design, synthesis and molecular docking” (2009)
Values after ≈ are worked out from the molar mass of the structure shown. Active and inactive are the calls of the source. No cut-off for these calls is given here.

Assays:
Candida tropicalis = assay: Antifungal activity against Candida tropicalis after 24 hrs by serial dilution method; type: functional
In short: (§1)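 NCCLS broth microdilution in RPMI 1640 buffered with 0.165 M MOPS, with strains from ATCC or clinical isolates. Compounds were dissolved in DMSO and serially diluted in medium. Yeasts were incubated at 35 °C and read at 24 h for Candida or 72 h for C. neoformans. MIC was the lowest concentration giving ≥80% turbidity inhibition versus the growth control.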

Trichophyton rubrum = assay: Antifungal activity against Trichophyton rubrum after 7 days by serial dilution method; type: functional; conditions: 168 h
In short: (§2)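 Dermatophytes (ATCC or clinical isolates) were tested by NCCLS serial dilution in RPMI 1640 with 0.165 M MOPS, incubated at 28 °C and read at 7 days. Compounds were taken up in DMSO and diluted in medium. MIC was the lowest concentration reducing turbidity by at least 80% relative to the drug-free growth control.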

Candida albicans [1] = assay: Antifungal activity against multidrug-resistant Candida albicans after 24 hrs by serial dilution method; type: functional
In short: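 Broth serial dilution in 96-well plates per NCCLS recommendations; RPMI 1640 buffered with 0.165 M MOPS as medium. Compounds dissolved in DMSO, serially diluted in growth medium. Strains from ATCC or clinical isolates. Yeasts incubated at 35 °C, read at 24 h for Candida. MIC = lowest concentration giving turbidity at or below 80% inhibition versus growth control.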

Candida parapsilosis = assay: Antifungal activity against Candida parapsilosis after 24 hrs by serial dilution method; type: functional, organism-based; in short: as §1
Cryptococcus neoformans = assay: Antifungal activity against Cryptococcus neoformans after 72 hrs by serial dilution method; type: functional; in short: as §1
Candida albicans [2] = assay: Antifungal activity against Candida albicans after 24 hrs by serial dilution method; type: functional; in short: as §1
Aspergillus fumigatus = assay: Antifungal activity against Aspergillus fumigatus after 7 days by serial dilution method; type: functional; conditions: 168 h
In short: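 Filamentous fungus (ATCC or clinical isolate) was tested by NCCLS microdilution in MOPS-buffered (0.165 M) RPMI 1640. Compounds were dissolved in DMSO and serially diluted in medium, and growth was scored at 7 days. MIC was the lowest concentration producing ≥80% inhibition of turbidity compared with the untreated control.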

Nannizzia gypsea = assay: Antifungal activity against Microsporum gypseum after 7 days by serial dilution method; type: functional; conditions: 168 h; in short: as §2

Structure (SMILES) | MIC80 (Candida tropicalis) [µg/mL] | MIC80 (Trichophyton rubrum) [µg/mL] | MIC80 (Candida albicans [1]) [µg/mL] | Activity (Candida parapsilosis) | MIC80 (Cryptococcus neoformans) [µg/mL] | MIC80 (Candida albicans [2]) [µg/mL] | MIC80 (Aspergillus fumigatus) [µg/mL] | MIC80 (Nannizzia gypsea) [µg/mL]
OC(CN1CCN(CCCOc2ccccc2)CC1)(Cn1cncn1)c1ccc(F)cc1F (racemic) | 0.0625 (≈ 0.137 µM) | 0.25 (≈ 0.546 µM) | 64 (≈ 140 µM) | Active | 1 (≈ 2.19 µM) | 0.0156 (≈ 0.0341 µM) | 32 (≈ 69.9 µM) | 4 (≈ 8.74 µM)
Nc1ccccc1OCCCN1CCN(CC(O)(Cn2cncn2)c2ccc(F)cc2F)CC1 (racemic) | 0.25 (≈ 0.529 µM) | 1 (≈ 2.12 µM) | 0.5 (≈ 1.06 µM) | Active | 4 (≈ 8.46 µM) | 0.25 (≈ 0.529 µM) | 64 (≈ 135 µM) | 16 (≈ 33.9 µM)
OC(CN1CCN(CCCOc2cccc(Br)c2)CC1)(Cn1cncn1)c1ccc(F)cc1F (racemic) | 0.0156 (≈ 0.0291 µM) | 0.0625 (≈ 0.117 µM) | 16 (≈ 29.8 µM) | Active | 0.25 (≈ 0.466 µM) | 0.0156 (≈ 0.0291 µM) | 4 (≈ 7.46 µM) | 0.25 (≈ 0.466 µM)
O=[N+]([O-])c1cccc(OCCCN2CCN(CC(O)(Cn3cncn3)c3ccc(F)cc3F)CC2)c1 (racemic) | 0.0156 (≈ 0.031 µM) | 0.0625 (≈ 0.124 µM) | 0.25 (≈ 0.497 µM) | Active | 0.25 (≈ 0.497 µM) | 0.0625 (≈ 0.124 µM) | 32 (≈ 63.7 µM) | 0.25 (≈ 0.497 µM)
OC(CN1CCN(CCCCCOc2ccccc2)CC1)(Cn1cncn1)c1ccc(F)cc1F (racemic) | 0.0625 (≈ 0.129 µM) | 0.25 (≈ 0.515 µM) | 4 (≈ 8.24 µM) | Active | 1 (≈ 2.06 µM) | 0.0625 (≈ 0.129 µM) | 32 (≈ 65.9 µM) | 4 (≈ 8.24 µM)
CC(C)(C)c1ccc(OCCCN2CCN(CC(O)(Cn3cncn3)c3ccc(F)cc3F)CC2)cc1 (racemic) | 0.0156 (≈ 0.0304 µM) | 0.0156 (≈ 0.0304 µM) | 0.125 (≈ 0.243 µM) | Active | 0.0625 (≈ 0.122 µM) | 0.0156 (≈ 0.0304 µM) | 2 (≈ 3.89 µM) | 0.0625 (≈ 0.122 µM)
Nc1ccc(OCCCN2CCN(CC(O)(Cn3cncn3)c3ccc(F)cc3F)CC2)cc1 (racemic) | 1 (≈ 2.12 µM) | 4 (≈ 8.46 µM) | 0.25 (≈ 0.529 µM) | Active | 4 (≈ 8.46 µM) | 0.25 (≈ 0.529 µM) | 64 (≈ 135 µM) | 16 (≈ 33.9 µM)
O=C(Nc1ccc(OCCCN2CCN(CC(O)(Cn3cncn3)c3ccc(F)cc3F)CC2)cc1)c1ccccc1 (racemic) | 1 (≈ 1.73 µM) | 16 (≈ 27.7 µM) | 0.5 (≈ 0.867 µM) | Active | 16 (≈ 27.7 µM) | 0.25 (≈ 0.434 µM) | > 64 | 64 (≈ 111 µM)
OC(CN1CCN(CCCOc2ccc(Br)cc2)CC1)(Cn1cncn1)c1ccc(F)cc1F (racemic) | 0.0156 (≈ 0.0291 µM) | 0.0625 (≈ 0.117 µM) | 0.25 (≈ 0.466 µM) | Active | 0.25 (≈ 0.466 µM) | 0.0156 (≈ 0.0291 µM) | 1 (≈ 1.86 µM) | 0.25 (≈ 0.466 µM)
O=[N+]([O-])c1ccc(OCCCN2CCN(CC(O)(Cn3cncn3)c3ccc(F)cc3F)CC2)cc1 (racemic) | 0.0625 (≈ 0.124 µM) | 0.0625 (≈ 0.124 µM) | 0.125 (≈ 0.249 µM) | Active | 0.25 (≈ 0.497 µM) | 0.0625 (≈ 0.124 µM) | 32 (≈ 63.7 µM) | 1 (≈ 1.99 µM)
OC(CN1CCN(CCCOc2ccccc2Cl)CC1)(Cn1cncn1)c1ccc(F)cc1F (racemic) | 0.0625 (≈ 0.127 µM) | 0.25 (≈ 0.508 µM) | 16 (≈ 32.5 µM) | Active | 1 (≈ 2.03 µM) | 0.0625 (≈ 0.127 µM) | 32 (≈ 65 µM) | 1 (≈ 2.03 µM)
OC(CN1CCN(CCCOc2ccc(OCc3ccccc3)cc2)CC1)(Cn1cncn1)c1ccc(F)cc1F (racemic) | 0.0625 (≈ 0.111 µM) | 0.0625 (≈ 0.111 µM) | 32 (≈ 56.8 µM) | Active | 0.25 (≈ 0.444 µM) | 0.0625 (≈ 0.111 µM) | 2 (≈ 3.55 µM) | 0.0625 (≈ 0.111 µM)
Nc1cccc(OCCCN2CCN(CC(O)(Cn3cncn3)c3ccc(F)cc3F)CC2)c1 (racemic) | 1 (≈ 2.12 µM) | 4 (≈ 8.46 µM) | 0.25 (≈ 0.529 µM) | Active | 16 (≈ 33.9 µM) | 1 (≈ 2.12 µM) | > 64 | 64 (≈ 135 µM)
Cc1cccc(OCCCN2CCN(CC(O)(Cn3cncn3)c3ccc(F)cc3F)CC2)c1 (racemic) | 0.0625 (≈ 0.133 µM) | 0.25 (≈ 0.53 µM) | 0.125 (≈ 0.265 µM) | Active | 1 (≈ 2.12 µM) | 0.0156 (≈ 0.0331 µM) | 16 (≈ 33.9 µM) | 1 (≈ 2.12 µM)
O=[N+]([O-])c1ccccc1OCCCN1CCN(CC(O)(Cn2cncn2)c2ccc(F)cc2F)CC1 (racemic) | 0.25 (≈ 0.497 µM) | 1 (≈ 1.99 µM) | 2 (≈ 3.98 µM) | Active | 4 (≈ 7.96 µM) | 0.25 (≈ 0.497 µM) | 64 (≈ 127 µM) | 4 (≈ 7.96 µM)
OC(CN1CCN(CCCOc2ccc(Cl)cc2)CC1)(Cn1cncn1)c1ccc(F)cc1F (racemic) | 0.0156 (≈ 0.0317 µM) | 0.0156 (≈ 0.0317 µM) | 0.125 (≈ 0.254 µM) | Active | 0.25 (≈ 0.508 µM) | 0.0156 (≈ 0.0317 µM) | 4 (≈ 8.13 µM) | 0.25 (≈ 0.508 µM)
Cc1ccccc1OCCCN1CCN(CC(O)(Cn2cncn2)c2ccc(F)cc2F)CC1 (racemic) | 0.0625 (≈ 0.133 µM) | 0.25 (≈ 0.53 µM) | 0.125 (≈ 0.265 µM) | Active | 1 (≈ 2.12 µM) | 0.0625 (≈ 0.133 µM) | 32 (≈ 67.9 µM) | 1 (≈ 2.12 µM)
OC(CN1CCN(CCCOc2ccc(F)cc2)CC1)(Cn1cncn1)c1ccc(F)cc1F (racemic) | 0.0625 (≈ 0.131 µM) | 0.25 (≈ 0.526 µM) | 32 (≈ 67.3 µM) | Active | 1 (≈ 2.1 µM) | 0.0156 (≈ 0.0328 µM) | 32 (≈ 67.3 µM) | 1 (≈ 2.1 µM)
Cc1ccc(OCCCN2CCN(CC(O)(Cn3cncn3)c3ccc(F)cc3F)CC2)cc1 (racemic) | 0.0625 (≈ 0.133 µM) | 0.0625 (≈ 0.133 µM) | 0.12 (≈ 0.254 µM) | Active | 0.25 (≈ 0.53 µM) | 0.0156 (≈ 0.0331 µM) | 8 (≈ 17 µM) | 0.25 (≈ 0.53 µM)
CC(=O)Nc1ccc(OCCCN2CCN(CC(O)(Cn3cncn3)c3ccc(F)cc3F)CC2)cc1 (racemic) | 0.25 (≈ 0.486 µM) | 0.25 (≈ 0.486 µM) | 2 (≈ 3.89 µM) | Active | 1 (≈ 1.94 µM) | 0.25 (≈ 0.486 µM) | > 64 | 4 (≈ 7.77 µM)
OC(CN1CCN(CCCOc2ccccc2Br)CC1)(Cn1cncn1)c1ccc(F)cc1F (racemic) | 0.0156 (≈ 0.0291 µM) | 0.25 (≈ 0.466 µM) | 8 (≈ 14.9 µM) | Active | 1 (≈ 1.86 µM) | 0.0625 (≈ 0.117 µM) | 16 (≈ 29.8 µM) | 1 (≈ 1.86 µM)
OC(CN1CCN(CCCCOc2ccccc2)CC1)(Cn1cncn1)c1ccc(F)cc1F (racemic) | 0.25 (≈ 0.53 µM) | 1 (≈ 2.12 µM) | 32 (≈ 67.9 µM) | Active | 1 (≈ 2.12 µM) | 0.25 (≈ 0.53 µM) | 8 (≈ 17 µM) | 4 (≈ 8.48 µM)
OC(Cn1cncn1)(Cn1cncn1)c1ccc(F)cc1F [FLUCONAZOLE] | 1 (≈ 3.27 µM) | 4 (≈ 13.1 µM) | > 64 | Active | 1 (≈ 3.27 µM) | 1 (≈ 3.27 µM) | > 64 | 16 (≈ 52.2 µM)
CCC(C)n1ncn(-c2ccc(N3CCN(c4ccc(OCC5COC(Cn6cncn6)(c6ccc(Cl)cc6Cl)O5)cc4)CC3)cc2)c1=O (stereo not given) [ITRACONAZOLE] | 0.125 (≈ 0.177 µM) | 0.125 (≈ 0.177 µM) | > 64 | Active | 0.125 (≈ 0.177 µM) | 0.125 (≈ 0.177 µM) | 2 (≈ 2.83 µM) | 0.25 (≈ 0.354 µM)
C[C@@H](c1ncncc1F)[C@](O)(Cn1cncn1)c1ccc(F)cc1F [VORICONAZOLE] | 0.0625 (≈ 0.179 µM) | 0.0625 (≈ 0.179 µM) | > 64 | Active | 0.0625 (≈ 0.179 µM) | 0.0625 (≈ 0.179 µM) | 0.5 (≈ 1.43 µM) | 0.0625 (≈ 0.179 µM)
